Values belong to the compound of their own block, whether it stands above or below them.
Assays:
[1] = biological target: Transitional endoplasmic reticulum ATPase (Homo sapiens, UniProt P55072); assay: Inhibition of human p97 using ATP as substrate after 60 mins by ADP-Glo assay
[2] = system: A549; assay: Antiproliferative activity against human A549 cells after 72 hrs by CCK-8 assay; format: functional, cell-based; conditions: A549, 72 h
[3] = AUC (0 to t) in Sprague-Dawley rat at 30 mg/kg, ig administered as single dose by LC-MS/MS analysis; format: ADME, organism-based; conditions: in vivo, po
How it was run: (§1)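 Male Sprague-Dawley rats received a single dose, iv by tail vein at 5 mg/kg or orally (ig) at 30 mg/kg. Vehicle was a solution of 40% PEG400, 10% castor oil, 5% EtOH and 45% buffered saline. Orbital sinus blood (0.1 mL) was taken into heparinized tubes at 2, 5, 15 and 30 min and at 1, 2, 4, 8 and 24 h, then centrifuged for plasma.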

[4] = Half life in rat liver microsomes at 1 uM after 60 mins by LC-MS analysis; format: ADME, Microsome
[5] = Intrinsic clearance in human liver microsomes at 1 uM after 60 mins by LC-MS analysis; format: ADME, Microsome; conditions: 1 h
[6] = Intrinsic clearance in dog liver microsomes at 1 uM after 60 mins by LC-MS analysis; format: ADME, Canis lupus familiaris, Microsome; conditions: 1 h
[7] = Intrinsic clearance in mouse liver microsomes at 1 uM after 60 mins by LC-MS analysis; format: ADME, Microsome; conditions: 1 h
[8] = AUC (0 to infinity) in Sprague-Dawley rat at 5 mg/kg, iv administered as single dose by LC-MS/MS analysis; format: ADME, organism-based; design: dose 5 mg/kg, route intravenous, time infinity; conditions: in vivo; how it was run: as §1
[9] = Half life in dog liver microsomes at 1 uM after 60 mins by LC-MS analysis; format: ADME, Canis lupus familiaris, Microsome
[10] = Half life in human liver microsomes at 1 uM after 60 mins by LC-MS analysis; format: ADME, Microsome
[11] = Tmax in Sprague-Dawley rat at 5 mg/kg, iv administered as single dose by LC-MS/MS analysis; format: ADME, organism-based; conditions: in vivo; how it was run: as §1
[12] = Oral bioavailability in Sprague-Dawley rat at 30 mg/kg administered as single dose by LC-MS/MS analysis; format: ADME, organism-based; conditions: in vivo; how it was run: as §1
[13] = AUC (0 to t) in Sprague-Dawley rat at 5 mg/kg, iv administered as single dose by LC-MS/MS analysis; format: ADME, organism-based; conditions: in vivo; how it was run: as §1
[14] = Intrinsic clearance in rat liver microsomes at 1 uM after 60 mins by LC-MS analysis; format: ADME, Microsome; conditions: 1 h
[15] = Half life in monkey liver microsomes at 1 uM after 60 mins by LC-MS analysis; format: ADME, Macaca mulatta, Microsome; conditions: rhesus monkey
[16] = Tmax in Sprague-Dawley rat at 30 mg/kg, ig administered as single dose by LC-MS/MS analysis; format: ADME, organism-based; conditions: in vivo, po; how it was run: as §1
[17] = AUC (0 to infinity) in Sprague-Dawley rat at 30 mg/kg, ig administered as single dose by LC-MS/MS analysis; format: ADME, organism-based; design: dose 30 mg/kg, route intragastric, time infinity; conditions: in vivo, po; how it was run: as §1
[18] = MRT in Sprague-Dawley rat at 5 mg/kg, iv administered as single dose by LC-MS/MS analysis; format: ADME, organism-based; conditions: in vivo; how it was run: as §1
[19] = Intrinsic clearance in monkey liver microsomes at 1 uM after 60 mins by LC-MS analysis; format: ADME, Macaca mulatta, Microsome; conditions: rhesus monkey, 1 h
[20] = Half life in Sprague-Dawley rat at 30 mg/kg, ig administered as single dose by LC-MS/MS analysis; format: ADME, organism-based; conditions: in vivo, po; how it was run: as §1
[21] = Cmax in Sprague-Dawley rat at 30 mg/kg, ig administered as single dose by LC-MS/MS analysis; format: ADME, organism-based; design: dose 30 mg/kg, route intragastric; conditions: in vivo, po; how it was run: as §1
[22] = Cmax in Sprague-Dawley rat at 5 mg/kg, iv administered as single dose by LC-MS/MS analysis; format: ADME, organism-based; design: dose 5 mg/kg, route intravenous; conditions: in vivo; how it was run: as §1
[23] = MRT in Sprague-Dawley rat at 30 mg/kg, ig administered as single dose by LC-MS/MS analysis; format: ADME, organism-based; conditions: in vivo, po; how it was run: as §1
[24] = Half life in mouse liver microsomes at 1 uM after 60 mins by LC-MS analysis; format: ADME, Microsome
[25] = Half life in Sprague-Dawley rat at 5 mg/kg, iv administered as single dose by LC-MS/MS analysis; format: ADME, organism-based; conditions: in vivo; how it was run: as §1

Transitional endoplasmic reticulum ATPase, sequence (P55072 whole entry): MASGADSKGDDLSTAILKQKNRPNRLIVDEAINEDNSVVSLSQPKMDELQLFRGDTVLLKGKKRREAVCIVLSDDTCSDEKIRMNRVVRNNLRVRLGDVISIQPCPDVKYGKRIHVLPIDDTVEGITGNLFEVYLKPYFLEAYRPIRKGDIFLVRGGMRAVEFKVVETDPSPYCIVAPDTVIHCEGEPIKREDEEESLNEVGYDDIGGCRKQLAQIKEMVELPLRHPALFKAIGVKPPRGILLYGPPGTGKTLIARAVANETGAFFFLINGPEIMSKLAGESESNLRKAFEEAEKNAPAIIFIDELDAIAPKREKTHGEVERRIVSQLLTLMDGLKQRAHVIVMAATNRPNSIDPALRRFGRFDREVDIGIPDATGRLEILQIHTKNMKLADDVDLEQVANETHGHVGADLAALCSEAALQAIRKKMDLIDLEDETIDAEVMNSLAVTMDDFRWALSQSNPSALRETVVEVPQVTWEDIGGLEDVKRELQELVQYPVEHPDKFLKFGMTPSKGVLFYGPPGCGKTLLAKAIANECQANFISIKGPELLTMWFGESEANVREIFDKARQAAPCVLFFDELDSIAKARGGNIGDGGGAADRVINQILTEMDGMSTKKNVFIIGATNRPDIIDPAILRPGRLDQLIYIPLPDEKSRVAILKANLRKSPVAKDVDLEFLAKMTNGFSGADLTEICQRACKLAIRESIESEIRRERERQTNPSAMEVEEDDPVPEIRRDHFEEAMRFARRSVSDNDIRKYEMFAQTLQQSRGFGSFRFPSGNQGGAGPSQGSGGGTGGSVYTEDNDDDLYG

Structure (SMILES): Cc1cc2c(C(N)=S)cccc2n1-c1nc2c(c(NCc3ccccc3)n1)COCC2
IC50 ([1]; read-out: IC50): 193 nM

Structure (SMILES): C=CC(=O)Nc1cccc2c1cc(C)n2-c1nc2c(c(NCc3cccc4ccccc34)n1)COCC2
IC50 [1]: Not Active

Structure (SMILES): Cc1cc2c(C(N)=O)cccc2n1-c1nc2c(c(NCc3ccccc3)n1)CCCCCC2
IC50 ([1]; read-out: IC50): 120 nM

Structure (SMILES): Cc1cc2c(C(N)=O)cccc2n1-c1nc2c(c(NCc3ccncc3)n1)COCC2
IC50 [1]: Not Active

Structure (SMILES): C=CC(=O)Nc1cccc2c1cc(C)n2-c1nc2c(c(NCc3ccccc3)n1)COCC2
IC50 ([1]; read-out: IC50): 58.3 nM
IC50 [2]: 4600 nM

Structure (SMILES): C=CC(=O)Nc1cccc2c1cc(C)n2-c1nc2c(c(NCc3ccncc3)n1)COCC2
IC50 ([1]; read-out: IC50): 5100 nM

Structure (SMILES): CC(=O)Nc1cccc2c1ccn2-c1nc2c(c(NCc3ccccc3)n1)COCC2
IC50 ([1]; read-out: IC50): 922 nM

Structure (SMILES): Cc1cc2c(NC(=O)CN3CCCC3)cccc2n1-c1nc2c(c(NCc3ccccc3)n1)COCC2
IC50 ([1]; read-out: IC50): 449 nM

Structure (SMILES): Cc1cc2c(C(N)=O)cccc2n1-c1nc2c(c(NCc3ccccc3)n1)COCC2 [CB-5083]
half-life at 1 µM [4]: 17 min
CLint [5]: 48.4 mL/min/kg
CLint [6]: 54.7 mL/min/kg
CLint [7]: 38.6 mL/min/kg
half-life at 1 µM [9]: 36.5 min
half-life at 1 µM [10]: 25.8 min
CLint [14]: 146 mL/min/kg
half-life at 1 µM [15]: 14.7 min
CLint [19]: 127 mL/min/kg
half-life at 1 µM [24]: 141 min

Structure (SMILES): Cc1cc2c(NS(=O)(=O)c3ccccc3)cccc2n1-c1nc2c(c(NCc3ccccc3)n1)COCC2
IC50 ([1]; read-out: IC50): 135 nM

Structure (SMILES): NC(=O)c1cccc(Nc2nc3c(c(NCc4ccccc4)n2)COCC3)c1
IC50 [1]: Not Active

Structure (SMILES): Cc1cc2c(C(N)=O)cccc2n1-c1nccc(NCc2ccccc2)n1
IC50 ([1]; read-out: IC50): 161 nM

More lines, now with the values ahead:

IC50 [1]: Not Active
Structure (SMILES): Cc1cc2c(C(N)=O)cccc2n1-c1nc2c(c(NCCN3CCOCC3)n1)COCC2

IC50 ([1]; read-out: IC50): 129 nM
Structure (SMILES): CC(=O)Nc1cccc2c1cc(C)n2-c1nc2c(c(NCc3ccccc3)n1)COCC2

IC50 ([1]; read-out: IC50): 82.8 nM
IC50 [2]: 2600 nM
Structure (SMILES): Cc1cc2c(C(N)=O)cccc2n1-c1nc2c(c(NCc3ccccc3)n1)CCCCC2

AUC(0-t) [3]: 1770 ng·h/mL
half-life at 1 µM [4]: 16.8 min
CLint [5]: 29.5 mL/min/kg
CLint [6]: 55 mL/min/kg
CLint [7]: 114 mL/min/kg
AUC(0-inf) [8]: 7420 ng·h/mL
half-life at 1 µM [9]: 36.3 min
IC50 ([1]; read-out: IC50): 36.4 nM
half-life at 1 µM [10]: 42.3 min
IC50 [2]: 1600 nM
Tmax [11]: 3 min
bioavailability [12]: 4.2%
AUC(0-t) [13]: 6950 ng·h/mL
CLint [14]: 149 mL/min/kg
half-life at 1 µM [15]: 12.3 min
Tmax [16]: 160 min
AUC(0-inf) [17]: 2560 ng·h/mL
MRT [18]: 271 min
CLint [19]: 152 mL/min/kg
half-life [20]: 274 min
Cmax [21]: 191 ng/mL
Cmax [22]: 3380 ng/mL
MRT [23]: 425 min
half-life at 1 µM [24]: 47.8 min
half-life [25]: 218 min
Structure (SMILES): Cc1cc2c(NS(C)(=O)=O)cccc2n1-c1nc2c(c(NCc3ccccc3)n1)COCC2

IC50 ([1]; read-out: IC50): 308 nM
Structure (SMILES): Cc1cc2c(NC(=O)CCl)cccc2n1-c1nc2c(c(NCc3ccccc3)n1)COCC2

IC50 [1]: Not Active
Structure (SMILES): C=CC(=O)Nc1cccc2c1cc(C)n2-c1nc2c(c(NCC3CC3)n1)COCC2

IC50 ([1]; read-out: IC50): 387 nM
Structure (SMILES): Cc1cc2c(NC(=O)/C=C/CN(C)C)cccc2n1-c1nc2c(c(NCc3ccccc3)n1)COCC2

IC50 ([1]; read-out: IC50): 34.6 nM
IC50 [2]: 2100 nM
Structure (SMILES): Cc1cc2c(NS(=O)(=O)C3CC3)cccc2n1-c1nc2c(c(NCc3ccccc3)n1)COCC2

IC50 [1]: Not Active
Structure (SMILES): Cc1cc2c(C(N)=O)cccc2n1-c1nc2c(c(NCC3CC3)n1)COCC2

IC50 ([1]; read-out: IC50): 447 nM
Structure (SMILES): Cc1cc2c(NC(=O)/C=C/c3ccccc3)cccc2n1-c1nc2c(c(NCc3ccccc3)n1)COCC2

IC50 ([1]; read-out: IC50): 101 nM
Structure (SMILES): Cc1cc2c(NS(=O)(=O)C(F)(F)F)cccc2n1-c1nc2c(c(NCc3ccccc3)n1)COCC2

From ChEMBL document CHEMBL4330115, “Discovery of a new class of valosine containing protein (VCP/P97) inhibitors for the treatment of non-small cell lung cancer” (Bioorg Med Chem, 2019)
